In ChEMBL document CHEMBL3588805, “Characterization and Biological Activities of Ocellatin Peptides from the Skin Secretion of the Frog Leptodactylus pustulatus” (J Nat Prod, 2015):
Converted amounts (≈) assume the structure as drawn. The source made the active and inactive calls. No cut-off for these calls is given here. Where a SMILES comes first, the peptide text is derived from it.

Columns and labels:
[1] = Cytotoxicity against mouse NIH/3T3 cells at antibacterial MIC (Escherichia coli ATCC 25922) assessed as reduction in cell index incubated for 60 hrs; type: cell-based; settings: nih3t3, 60 h
[2] = test system: Escherichia coli; test: Antibacterial activity against Escherichia coli ATCC 25922 assessed as inhibition of visible bacterial growth incubated at 37 degC for 24 hrs by CLSI protocol based method; type: functional; settings: ATCC 25922, 24 h
Method in brief: (§1)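 Broth microdilution per CLSI 2012. Strains grown at 37 °C in Mueller-Hinton broth to log phase (1 × 10^8 CFU/mL). Peptide 2-fold serial dilutions, 6.25–800 μg/mL, in Mueller-Hinton broth; final inoculum 5 × 10^5 CFU/mL per well. Aerobic incubation 24 h at 37 °C. MIC is the lowest concentration with no visible growth (A600 < 0.05). Meropenem control for Gram-negatives, oxacillin for S. aureus. Triplicate, two independent experiments.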

[3] = test system: Staphylococcus aureus; test: Antibacterial activity against Staphylococcus aureus […] assessed as inhibition of visible bacterial growth incubated at 37 degC for 24 hrs by CLSI protocol based method; type: functional; method in brief: as §1
[4] = test system: Klebsiella pneumoniae; test: Antibacterial activity against Klebsiella pneumoniae ATCC 700603 assessed as inhibition of visible bacterial growth incubated at 37 degC for 24 hrs by CLSI protocol based method; type: functional; settings: ATCC 700603, 24 h; method in brief: as §1
[5] = test system: Salmonella enterica; test: Antibacterial activity against Salmonella choleraesuis ATCC 14028 assessed as inhibition of visible bacterial growth incubated at 37 degC for 24 hrs by CLSI protocol based method; type: functional; settings: ATCC 14028, 24 h
Method in brief: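 Strain grown at 37 °C in Mueller-Hinton broth to log phase (1 × 10^8 CFU/mL). Broth microdilution per CLSI (2012) with 2-fold peptide dilutions in Mueller-Hinton broth, 6.25–800 μg/mL, final inoculum 5 × 10^5 CFU/mL. Incubated 24 h, 37 °C, aerobic. MIC is the lowest concentration giving absorbance below 0.05 at 600 nm. Meropenem control. Triplicate, two independent experiments.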

[6] = Toxicity in human RBC assessed as induction of hemolysis at antibacterial MIC (Escherichia coli ATCC 25922) incubated for 1 hr at 37 degC; type: cell-based, Erythrocyte; settings: human red blood cells (RBC), read-out: Activity
Method in brief: (§2)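 Human RBCs collected in EDTA (1.8 mg/mL), washed three times, resuspended in 0.85% saline, mixed with an equal volume of peptide solution (100–800 μg/mL). 1 h at 37 °C, centrifuged at 10000g for 1 min, supernatant absorbance read at 550 nm. Saline and 0.1% (v/v) Triton X as 0 and 100% controls. % hemolysis = (A peptide − A saline)/(A Triton − A saline) × 100.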

[7] = Toxicity in human RBC assessed as induction of hemolysis at 800 ug/mL incubated for 1 hr at 37 degC; type: cell-based, Erythrocyte; settings: human red blood cells (RBC), read-out: Activity; method in brief: as §2
[8] = test system: Escherichia coli; test: Induction of morphological changes in Escherichia coli ATCC 25922 assessed as cell structural perturbation at 190 uM incubated for 24 hrs by atomic force microscopy; type: functional, organism-based
[9] = test system: Escherichia coli; test: Induction of morphological changes in Escherichia coli ATCC 25922 assessed as cell cytoplasmic content release at 190 uM incubated for 24 hrs by atomic force microscopy; type: functional, organism-based
[10] = test system: Escherichia coli; test: Induction of morphological changes in Escherichia coli ATCC 25922 assessed as cell shape changes release at 190 uM incubated for 24 hrs by atomic force microscopy; type: functional, organism-based
[11] = test system: Escherichia coli; test: Induction of cell envelope morphological changes in Escherichia coli ATCC 25922 at 190 uM incubated for 24 hrs by atomic force microscopy; type: functional, organism-based
[12] = test system: Escherichia coli; test: Induction of morphological changes in Escherichia coli ATCC 25922 assessed as reduction in number of pili at 190 uM incubated for 24 hrs by atomic force microscopy; type: functional, organism-based

Compound	Activity [1]	MIC [2] [µM]	MIC [3] [µM]	MIC [4] [µM]	MIC [5] [µM]	hemolysis at 1 h [6] [%]	hemolysis at 1 h, 800 ug/mL [7] [%]	Activity [8]	Activity [9]	Activity [10]	Activity [11]	Activity [12]
CC[C@H](C)[C@H](NC(=O)[C@H](CCCCN)NC(=O)CNC(=O)[C@H](CCSC)NC(=O)[C@H](C)NC(=O)[C@H](Cc1cnc[nH]1)NC(=O)[C@H](C)NC(=O)[C@@H](NC(=O)[C@H](CC(C)C)NC(=O)[C@H](CCC(N)=O)NC(=O)[C@H](CCCCN)NC(=O)CNC(=O)[C@H](C)NC(=O)[C@H](CC(=O)O)NC(=O)[C@H](CCCCN)NC(=O)[C@@H](NC(=O)[C@@H](NC(=O)[C@H](CC(=O)O)NC(=O)[C@H](Cc1ccccc1)NC(=O)[C@@H](NC(=O)CN)C(C)C)[C@@H](C)CC)[C@@H](C)CC)C(C)C)C(=O)N[C@@H](C)C(=O)N[C@@H](CCC(=O)O)C(=O)N[C@@H](CCCCN)C(=O)N[C@H](C(N)=O)C(C)C (H-GVFDIIKDAGKQLVAHAMGKIAEKV-NH2)	Non-toxic	300 (≈ 791 µg/mL)	> 300	> 300	> 300	1.98	1.98					
CC[C@H](C)[C@H](NC(=O)[C@H](CCCCN)NC(=O)CNC(=O)[C@@H](NC(=O)[C@H](C)NC(=O)[C@H](Cc1cnc[nH]1)NC(=O)[C@H](C)NC(=O)[C@@H](NC(=O)[C@H](CC(C)C)NC(=O)[C@H](CCC(N)=O)NC(=O)[C@H](CCCCN)NC(=O)CNC(=O)[C@H](C)NC(=O)[C@H](CC(=O)O)NC(=O)[C@H](CCCCN)NC(=O)[C@@H](NC(=O)[C@@H](NC(=O)[C@H](CC(=O)O)NC(=O)[C@H](Cc1ccccc1)NC(=O)[C@@H](NC(=O)CN)C(C)C)[C@@H](C)CC)[C@@H](C)CC)C(C)C)[C@@H](C)O)C(=O)N[C@@H](C)C(=O)N[C@@H](CCC(=O)O)C(=O)N[C@@H](CCCCN)C(=O)N[C@H](C(N)=O)C(C)C (H-GVFDIIKDAGKQLVAHATGKIAEKV-NH2)	Non-toxic	> 310	> 310	> 310	> 310	0	0					
CC[C@H](C)[C@H](NC(=O)[C@H](CCCCN)NC(=O)CNC(=O)[C@H](CCSC)NC(=O)[C@H](C)NC(=O)[C@H](Cc1cnc[nH]1)NC(=O)[C@H](C)NC(=O)[C@@H](NC(=O)[C@H](CC(C)C)NC(=O)[C@H](CCC(N)=O)NC(=O)[C@H](CCCNC(=N)N)NC(=O)CNC(=O)[C@H](C)NC(=O)[C@H](CC(=O)O)NC(=O)[C@H](CCCCN)NC(=O)[C@@H](NC(=O)[C@@H](NC(=O)[C@H](CC(=O)O)NC(=O)[C@H](Cc1ccccc1)NC(=O)[C@@H](NC(=O)CN)C(C)C)[C@@H](C)CC)[C@@H](C)CC)C(C)C)C(=O)N[C@@H](C)C(=O)N[C@@H](CCC(=O)O)C(=O)N[C@@H](CCCCN)C(=O)N[C@H](C(N)=O)C(C)C (H-GVFDIIKDAGRQLVAHAMGKIAEKV-NH2)	Non-toxic	300 (≈ 800 µg/mL)	> 300	> 300	> 300	4.05	4.05					
CC[C@H](C)[C@H](NC(=O)[C@H](CC(C)C)NC(=O)[C@H](CCC(N)=O)NC(=O)[C@H](CCCCN)NC(=O)CNC(=O)[C@H](C)NC(=O)CNC(=O)[C@H](CCCCN)NC(=O)[C@@H](NC(=O)[C@@H](NC(=O)[C@H](CC(=O)O)NC(=O)[C@H](Cc1ccccc1)NC(=O)[C@@H](NC(=O)CN)C(C)C)[C@@H](C)CC)[C@@H](C)CC)C(=O)N[C@@H](C)C(=O)N[C@@H](Cc1cnc[nH]1)C(=O)N[C@@H](C)C(=O)N[C@@H](CCSC)C(=O)N[C@@H](CCC(=O)O)C(=O)N[C@@H](CCCCN)C(=O)N[C@H](C(=O)N[C@@H](C)C(=O)N[C@@H](CCC(=O)O)C(=O)N[C@@H](CCCCN)C(=O)N[C@H](C(=O)NCC(=O)N[C@@H](CC(C)C)C(=O)N[C@@H](CC(N)=O)C(=O)N[C@@H](CCCCN)C(=O)N[C@@H](CC(=O)O)C(=O)NCC(=O)N[C@@H](CC(N)=O)C(=O)O)C(C)C)[C@@H](C)CC (H-GVFDIIKGAGKQLIAHAMEKIAEKVGLNKDGN-OH)	Non-toxic	120 (≈ 404 µg/mL)	> 240	> 240	> 240	0	0.69					
CC[C@H](C)[C@H](NC(=O)[C@H](CCCCN)NC(=O)CNC(=O)[C@H](CCSC)NC(=O)[C@H](C)NC(=O)[C@H](Cc1cnc[nH]1)NC(=O)[C@H](C)NC(=O)[C@@H](NC(=O)[C@H](CC(C)C)NC(=O)[C@H](CCC(N)=O)NC(=O)[C@H](CCCCN)NC(=O)CNC(=O)[C@H](C)NC(=O)CNC(=O)[C@H](CCCCN)NC(=O)[C@@H](NC(=O)[C@@H](NC(=O)[C@H](CC(=O)O)NC(=O)[C@H](Cc1ccccc1)NC(=O)[C@@H](NC(=O)CN)C(C)C)[C@@H](C)CC)[C@@H](C)CC)[C@@H](C)CC)C(=O)N[C@@H](C)C(=O)N[C@@H](CCC(=O)O)C(=O)N[C@@H](CCCCN)C(=O)N[C@H](C(N)=O)C(C)C (H-GVFDIIKGAGKQLIAHAMGKIAEKV-NH2)	Non-toxic	80 (≈ 208 µg/mL)	> 310	310 (≈ 804 µg/mL)	310 (≈ 804 µg/mL)	0.19	4.29					
CC[C@H](C)[C@H](NC(=O)[C@H](CCCCN)NC(=O)CNC(=O)[C@H](CCSC)NC(=O)[C@H](C)NC(=O)[C@H](Cc1cnc[nH]1)NC(=O)[C@H](C)NC(=O)[C@@H](NC(=O)[C@H](CC(C)C)NC(=O)[C@H](CCC(N)=O)NC(=O)[C@H](CCCCN)NC(=O)CNC(=O)[C@H](C)NC(=O)CNC(=O)[C@H](CCCCN)NC(=O)[C@@H](NC(=O)[C@@H](NC(=O)[C@H](CC(=O)O)NC(=O)[C@H](Cc1ccccc1)NC(=O)[C@@H](NC(=O)CN)C(C)C)[C@@H](C)CC)[C@@H](C)CC)[C@@H](C)CC)C(=O)N[C@@H](C)C(=O)N[C@@H](CCC(=O)O)C(=O)N[C@@H](CCCCN)C(=O)N[C@H](C(=O)NCC(=O)N[C@@H](CC(C)C)C(=O)N[C@@H](CC(N)=O)C(=O)N[C@@H](CCCCN)C(=O)N[C@@H](CC(=O)O)C(=O)NCC(=O)N[C@@H](CC(N)=O)C(=O)O)C(C)C (H-GVFDIIKGAGKQLIAHAMGKIAEKVGLNKDGN-OH)	Non-toxic	60 (≈ 198 µg/mL)	240 (≈ 791 µg/mL)	> 240	240 (≈ 791 µg/mL)	0.06	13.7	Active	Active	Active	Active	Active
CC[C@H](C)[C@H](NC(=O)[C@H](CCCCN)NC(=O)CNC(=O)[C@H](CCSC)NC(=O)[C@H](C)NC(=O)[C@H](CCCNC(=N)N)NC(=O)[C@H](C)NC(=O)[C@@H](NC(=O)[C@H](CC(C)C)NC(=O)[C@H](CCC(N)=O)NC(=O)[C@H](CCCCN)NC(=O)CNC(=O)[C@H](C)NC(=O)CNC(=O)[C@H](CCCCN)NC(=O)[C@@H](NC(=O)[C@@H](NC(=O)[C@H](CC(=O)O)NC(=O)[C@H](Cc1ccccc1)NC(=O)[C@@H](NC(=O)CN)C(C)C)[C@@H](C)CC)[C@@H](C)CC)[C@@H](C)CC)C(=O)N[C@@H](C)C(=O)N[C@@H](CCC(=O)O)C(=O)N[C@@H](CCCCN)C(=O)N[C@H](C(=O)NCC(=O)N[C@@H](CC(C)C)C(=O)N[C@@H](CC(N)=O)C(=O)N[C@@H](CCCCN)C(=O)N[C@@H](CC(=O)O)C(=O)NCC(=O)N[C@@H](CC(N)=O)C(=O)O)C(C)C (H-GVFDIIKGAGKQLIARAMGKIAEKVGLNKDGN-OH)	Non-toxic	60 (≈ 199 µg/mL)	240 (≈ 795 µg/mL)	240 (≈ 795 µg/mL)	240 (≈ 795 µg/mL)	0	8.09					
CC[C@H](C)[C@H](NC(=O)[C@H](C)NC(=O)[C@H](Cc1cnc[nH]1)NC(=O)[C@H](C)NC(=O)[C@@H](NC(=O)[C@H](CC(C)C)NC(=O)[C@H](CC(=O)O)NC(=O)[C@H](CCCCN)NC(=O)CNC(=O)[C@H](C)NC(=O)CNC(=O)[C@H](CCCCN)NC(=O)[C@@H](NC(=O)[C@@H](NC(=O)[C@H](CC(=O)O)NC(=O)[C@@H](NC(=O)[C@@H](NC(=O)CN)C(C)C)[C@@H](C)CC)[C@@H](C)CC)[C@@H](C)CC)[C@@H](C)CC)C(=O)NCC(=O)N[C@@H](CCCCN)C(=O)N[C@@H](CC(C)C)C(=O)N[C@@H](C)C(=O)N[C@@H](CCC(=O)O)C(=O)N[C@@H](CCCCN)C(=O)N[C@H](C(N)=O)C(C)C (H-GVIDIIKGAGKDLIAHAIGKLAEKV-NH2)	Non-toxic	320 (≈ 809 µg/mL)	> 320	> 320	> 320	0.69	0.69					
